Measured values reported in ChEMBL document CHEMBL2062433, “Synthesis and antiviral activity of substituted bisaryl amide compounds as novel influenza virus inhibitors” (Eur J Med Chem, 2012).

Assays:
Influenza A virus [1] = test: Antiviral activity against Influenza A virus (A/Guangdong-Luohu/219/2006(H1N1)) infected in MDCK cells assessed as inhibition of virus-induced cytopathic effect; type: functional, organism-based
Method in brief: (§1)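 Confluent MDCK monolayers infected with 100 TCID50 of virus; 2 h adsorption at 37 °C, PBS wash, then maintenance medium at 37 °C with or without serial compound concentrations. CPE scored once virus control wells reached grade 4. IC50 calculated by Reed and Muench; values are averages of three independent assays.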

[2] = Selectivity index, ratio of TC50 for MDCK cells to IC50 for Influenza A virus (A/Guangdong-Luohu/219/2006(H1N1)); type: toxicity, cell-based; settings: dog, read-out: Selectivity Index
Method in brief: (§2)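 SI is TC50 divided by IC50. TC50 comes from uninfected MDCK cells after 48 h of compound exposure, scored by CPE. IC50 comes from MDCK cells infected with 100 TCID50 and scored for CPE when virus controls reached grade 4. Both values calculated by Reed and Muench.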

[3] = Cytotoxicity against MDCK cells incubated for 48 hrs by CPE method; type: cell-based, Canis lupus familiaris; settings: dog, read-out: TC50
Method in brief: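 MDCK cells seeded at 2.5 × 10^4 per well and grown 24 h, then exposed to various compound concentrations for 48 h at 37 °C in 5% CO2. Toxicity scored by CPE observation. TC50 calculated by Reed and Muench; values are averages of three independent assays.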

Influenza A virus [4] = test: Antiviral activity against Influenza A virus (A/Tianjin-Jinnan/15/2009(H1N1)) infected in MDCK cells assessed as inhibition of virus-induced cytopathic effect; type: functional, organism-based; method in brief: as §1
Influenza B virus = test: Antiviral activity against Influenza B virus (strain B/Jifang/13/97) infected in MDCK cells assessed as inhibition of virus-induced cytopathic effect; type: functional, organism-based
[5] = Selectivity index, ratio of TC50 for MDCK cells to IC50 for Influenza A virus (A/Tianjin-Jinnan/15/2009(H1N1)); type: toxicity, cell-based; settings: dog, read-out: Selectivity Index; method in brief: as §2
[6] = Selectivity index, ratio of TC50 for MDCK cells to IC50 for Influenza B virus (strain B/Jifang/13/97); type: toxicity, cell-based; settings: dog, read-out: Selectivity Index

CCC(=O)Nc1cc(C(=O)Oc2ccccc2)ccc1OC
IC50 (Influenza A virus [1]): 223 µM | selectivity ratio [2]: 2.1 | CC50 at 48 h [3]: 464 µM

CCC(=O)Nc1cc(C(=O)Nc2ccccc2)ccc1OC
IC50 (Influenza A virus [1]): 43 µM | IC50 (Influenza A virus [4]): > 224 µM | selectivity ratio [2]: > 15.6 | CC50 at 48 h [3]: > 670 µM | IC50 (Influenza B virus): > 224 µM

CCC(=O)Nc1cc(C(=O)Nc2ccc(C)cc2)ccc1OC
IC50 (Influenza A virus [1]): 23.7 µM | IC50 (Influenza A virus [4]): > 23.7 µM | selectivity ratio [2]: 6.8 | CC50 at 48 h [3]: 162 µM | IC50 (Influenza B virus): > 23.7 µM

CCC(=O)Nc1cc(C(=O)Nc2ccc(Br)cc2)ccc1OC
IC50 (Influenza A virus [1]): > 17.6 µM | CC50 at 48 h [3]: 90.4 µM

CCC(=O)Nc1cc(C(=O)Nc2cccc(Cl)c2)ccc1OC
IC50 (Influenza A virus [1]): > 66.9 µM | CC50 at 48 h [3]: 602 µM

CCC(=O)Nc1cc(C(=O)Nc2cccc(SC)c2)ccc1OC
IC50 (Influenza A virus [1]): > 63 µM | CC50 at 48 h [3]: 324 µM

CCC(=O)Nc1cc(C(=O)NC2CCCCC2)ccc1OC
IC50 (Influenza A virus [1]): 73 µM | selectivity ratio [2]: 6.9 | CC50 at 48 h [3]: 510 µM

CCC(=O)Nc1cc(C(=O)NC2CCC2)ccc1OC
IC50 (Influenza A virus [1]): 59 µM | IC50 (Influenza A virus [4]): > 241 µM | selectivity ratio [2]: > 12.3 | CC50 at 48 h [3]: > 724 µM | IC50 (Influenza B virus): > 241 µM

CCC(=O)Nc1cc(C(=O)Nc2nccs2)ccc1OC
selectivity ratio [5]: 6.9 | IC50 (Influenza A virus [1]): 35 µM | selectivity ratio [6]: > 5.2 | IC50 (Influenza A virus [4]): 93.8 µM | selectivity ratio [2]: > 18.7 | CC50 at 48 h [3]: > 655 µM | IC50 (Influenza B virus): 126 µM

COc1ccc(C(=O)Nc2ccccc2)cc1NC(=O)C(C)Cl (centres undefined)
IC50 (Influenza A virus [1]): 17.3 µM | IC50 (Influenza A virus [4]): > 22.3 µM | selectivity ratio [2]: 11.6 | CC50 at 48 h [3]: 200 µM | IC50 (Influenza B virus): > 22.3 µM

COc1ccc(C(=O)Nc2ccccc2)cc1NC(C)=O
IC50 (Influenza A virus [1]): 113 µM | selectivity ratio [2]: > 6.2 | CC50 at 48 h [3]: > 704 µM

COc1ccc(C(=O)Nc2ccccc2)cc1NC(=O)c1ccccc1
selectivity ratio [5]: 20.9 | IC50 (Influenza A virus [1]): 12.5 µM | selectivity ratio [6]: 9 | IC50 (Influenza A virus [4]): 9.2 µM | selectivity ratio [2]: 15.4 | CC50 at 48 h [3]: 192 µM | IC50 (Influenza B virus): 21.4 µM

COc1ccc(C(=O)Nc2ccccc2)cc1NC(=O)C1CCCC1
IC50 (Influenza A virus [1]): 37.9 µM | IC50 (Influenza A virus [4]): > 65.7 µM | selectivity ratio [2]: 12.1 | CC50 at 48 h [3]: 459 µM | IC50 (Influenza B virus): > 65.7 µM

COc1ccc(C(=O)Nc2ccccc2)cc1NC(=O)C(C)F (centres undefined)
IC50 (Influenza A virus [1]): 211 µM | selectivity ratio [2]: > 3 | CC50 at 48 h [3]: > 632 µM

CCC(=O)Nc1cc(C(=O)Nc2ccc([N+](=O)[O-])cc2)ccc1OC
IC50 (Influenza A virus [1]): 26.3 µM | selectivity ratio [6]: 4.7 | IC50 (Influenza A virus [4]): > 21.6 µM | selectivity ratio [2]: 11.7 | CC50 at 48 h [3]: 307 µM | IC50 (Influenza B virus): 64.8 µM

CCC(=O)Nc1cc(C(=O)Nc2ccccn2)ccc1OC
IC50 (Influenza A virus [1]): 223 µM | selectivity ratio [2]: > 3 | CC50 at 48 h [3]: > 669 µM

CCC(=O)Nc1cc(C(=O)N(C)c2ccccc2)ccc1OC
IC50 (Influenza A virus [1]): 101 µM | selectivity ratio [2]: 4.4 | CC50 at 48 h [3]: 444 µM

COc1ccc(C(=O)N(C)c2ccccc2)cc1NC(=O)C(C)C
IC50 (Influenza A virus [1]): 117 µM | selectivity ratio [2]: 4.2 | CC50 at 48 h [3]: 492 µM

CCC(=O)Nc1cc(C(=O)Nc2ccccc2)ccc1Cl
IC50 (Influenza A virus [1]): 153 µM | selectivity ratio [2]: 3.5 | CC50 at 48 h [3]: 530 µM

CCC(=O)Oc1cc(C(=O)Nc2ccccc2)ccc1OC
IC50 (Influenza A virus [1]): 173 µM | selectivity ratio [2]: 3 | CC50 at 48 h [3]: 518 µM

COc1ccc(C(=O)Nc2ccccc2)cc1
IC50 (Influenza A virus [1]): > 293 µM | CC50 at 48 h [3]: > 880 µM

COc1c(NC(=O)C(C)F)cccc1C(=O)Nc1ccccc1 (centres undefined)
IC50 (Influenza A virus [1]): > 211 µM | CC50 at 48 h [3]: > 632 µM

COc1cc(NC(=O)C(C)F)cc(C(=O)Nc2ccccc2)c1 (centres undefined)
IC50 (Influenza A virus [1]): 211 µM | selectivity ratio [2]: 2.3 | CC50 at 48 h [3]: 491 µM

COc1ccc(NC(=O)C(C)F)cc1C(=O)Nc1ccccc1 (centres undefined)
IC50 (Influenza A virus [1]): > 70.2 µM | CC50 at 48 h [3]: 272 µM

CC(F)C(=O)Nc1cccc(C(=O)Nc2ccccc2)c1 (centres undefined)
IC50 (Influenza A virus [1]): 144 µM | selectivity ratio [2]: 4 | CC50 at 48 h [3]: 578 µM

CCC(=O)Nc1cc(S(=O)(=O)Nc2ccccc2)ccc1OC
IC50 (Influenza A virus [1]): 48.4 µM | IC50 (Influenza A virus [4]): > 66.7 µM | selectivity ratio [2]: > 12.4 | CC50 at 48 h [3]: > 599 µM | IC50 (Influenza B virus): > 66.7 µM

CCC(=O)Nc1cc(NC(=O)c2ccccc2)ccc1OC
IC50 (Influenza A virus [1]): 74.5 µM | selectivity ratio [2]: 5.2 | CC50 at 48 h [3]: 387 µM

CCOC(=O)C1=C[C@@H](OC(CC)CC)[C@H](NC(C)=O)[C@@H](N)C1 [OSELTAMIVIR]
IC50 (Influenza A virus [1]): 2 µM | IC50 (Influenza A virus [4]): > 2440 µM | selectivity ratio [2]: 1540 | CC50 at 48 h [3]: 3070 µM

NC(=O)c1ncn([C@@H]2O[C@H](CO)[C@@H](O)[C@H]2O)n1 [RIBAVIRIN]
selectivity ratio [5]: 135 | IC50 (Influenza A virus [1]): 8.8 µM | selectivity ratio [6]: 104 | IC50 (Influenza A virus [4]): 35.3 µM | selectivity ratio [2]: 542 | CC50 at 48 h [3]: 4770 µM | IC50 (Influenza B virus): 45.5 µM
